Columns and labels:
[1] = tested on: Staphylococcus aureus; test: Antibacterial activity against Staphylococcus aureus-cMLS after 24 hrs by microdilution method; type: functional
Summary of the method: (§1)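 Broth microdilution in Mueller–Hinton medium run on an automated liquid handler. Compounds dissolved in DMF (5 mg/ml stock) and tested in medium from 64 to 0.125 µg/ml. Plates incubated 24 h at 37 °C, then growth read as absorbance at 600 nm. MIC taken as the concentration giving 90% growth inhibition.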

[2] = tested on: Streptococcus pyogenes; test: Antibacterial activity against Streptococcus pyogenes-M after 24 hrs by microdilution method; type: functional; summary of the method: as §1
[3] = tested on: Streptococcus pneumoniae; test: Antibacterial activity against Streptococcus pneumoniae after 24 hrs by microdilution method; type: functional; summary of the method: as §1
[4] = tested on: Streptococcus pyogenes; test: Antibacterial activity against Streptococcus pyogenes after 24 hrs by microdilution method; type: functional; summary of the method: as §1
[5] = tested on: Streptococcus pneumoniae; test: Antibacterial activity against Streptococcus pneumoniae-M after 24 hrs by microdilution method; type: functional; summary of the method: as §1
[6] = tested on: Staphylococcus aureus; test: Antibacterial activity against Staphylococcus aureus-M after 24 hrs by microdilution method; type: functional; summary of the method: as §1
[7] = tested on: Haemophilus influenzae; test: Antibacterial activity against Haemophilus influenzae after 24 hrs by microdilution method; type: functional; summary of the method: as §1
[8] = tested on: Saccharomyces cerevisiae; test: Toxicity against Saccharomyces cerevisiae; type: organism-based; conditions: in vivo
Summary of the method: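 Yeast used as a surrogate for eukaryotic cell toxicity. Microdilution in Mueller–Hinton medium with compound from a DMF stock (5 mg/ml), final range 64 to 0.125 µg/ml. Incubated 24 h at 37 °C, with optical density read at 600 nm. MIC defined as the concentration inhibiting growth by 90%.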

MIC [1]: > 64 µg/mL | MIC [2]: > 64 µg/mL | MIC [3]: > 64 µg/mL | MIC [4]: > 64 µg/mL | MIC [5]: > 64 µg/mL | MIC [6]: > 64 µg/mL | MIC [7]: > 64 µg/mL
SMILES: CCNC(=O)N1C[C@H](C)C[C@@](C)(O)[C@H](O[C@@H]2O[C@H](C)C[C@H](N(C)C)[C@H]2O)[C@@H](C)[C@H](O)[C@@H](C)C(=O)O[C@H](CC)[C@@](C)(O)[C@H](O)[C@H]1C
Activity [8]: Non-toxic

Reference: ChEMBL document CHEMBL1143064, “Novel 9a-carbamoyl- and 9a-thiocarbamoyl-3-decladinosyl-6-hydroxy and 6-methoxy derivatives of 15-membered macrolides” (Bioorg Med Chem, 2007)
